High-throughput results as filed in PubChem.
NPY Y1 blocker: NPY-Y1 receptor antagonists, primary screen, cell-based; HEK293-CNG Y1 cells, membrane potential fluorescence; NPY at EC95, then isoproterenol; inhibition, % at 3.6 µM; 1% of 200,000 active;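 active = inhibition above the campaign mean inhibition of all tested compounds plus 3 SD, cut at about 20% in these data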;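 note: 0% = DMSO wells given NPY plus isoproterenol and 100% = isoproterenol alone without NPY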
Target sequence (P25929 whole entry, looked up): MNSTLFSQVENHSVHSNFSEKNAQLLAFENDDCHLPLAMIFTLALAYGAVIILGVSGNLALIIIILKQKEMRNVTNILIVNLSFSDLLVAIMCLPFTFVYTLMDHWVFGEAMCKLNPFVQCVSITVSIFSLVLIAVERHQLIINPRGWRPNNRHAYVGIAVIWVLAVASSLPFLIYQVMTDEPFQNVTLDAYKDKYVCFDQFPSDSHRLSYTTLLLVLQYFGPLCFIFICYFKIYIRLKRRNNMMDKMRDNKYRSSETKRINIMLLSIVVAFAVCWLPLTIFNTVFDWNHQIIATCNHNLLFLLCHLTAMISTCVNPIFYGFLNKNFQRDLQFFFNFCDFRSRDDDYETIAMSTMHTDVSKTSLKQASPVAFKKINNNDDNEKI
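Benchmarks – high control isoproterenol alone, low control NPY with isoproterenol · Material – HEK293 Y1/CNG channel cell line · Times – dye 3 h, compound 60 min room temperature, stimulation 45 min · Probe or stimulus – NPY (25 nM), isoproterenol (1 µM), Ro 20-1724 (25 µM) · Evaluation – % inhibition of NPY effect · Signal – fluorescence, membrane potential probe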
S1P4 agonist: S1P4 receptor agonists, primary screen, cell-based. S1P4-expressing cell line, agonist reporter assay. 0.35% of 220,000 active. activation, % at 4.98 µM. AID 1509, 2009; in the data active = activation above about 11%;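 note: 0% = DMSO vehicle and 100% = reference agonist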
Target sequence (O95977 whole entry, looked up): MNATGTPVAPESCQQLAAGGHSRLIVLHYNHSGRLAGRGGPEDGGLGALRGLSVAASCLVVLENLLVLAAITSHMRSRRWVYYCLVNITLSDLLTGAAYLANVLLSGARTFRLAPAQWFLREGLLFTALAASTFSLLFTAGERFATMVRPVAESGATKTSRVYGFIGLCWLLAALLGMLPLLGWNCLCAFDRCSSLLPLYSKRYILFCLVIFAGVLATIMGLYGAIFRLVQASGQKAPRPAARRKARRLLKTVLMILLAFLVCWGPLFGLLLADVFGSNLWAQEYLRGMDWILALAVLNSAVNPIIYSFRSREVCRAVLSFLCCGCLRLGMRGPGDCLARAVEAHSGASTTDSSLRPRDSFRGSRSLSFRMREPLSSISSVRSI
NPY-Y2 antag: NPY-Y2 receptor antagonists, primary screen, cell-based. NPY-Y2 expressing cells, antagonist mode. AID 793, 2007. Neuropeptide Y receptor type 2 (Homo sapiens), P49146. inhibition, % at 2.7 µM. 0.99% of 140,000 active; in the data active = inhibition above about 17%;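 note: 0% = vehicle with agonist challenge and 100% = reference antagonist with challenge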
S1P4 antag: S1P4 receptor antagonists, primary screen, cell-based. Sphingosine 1-phosphate receptor 4 (Homo sapiens), O95977. S1P4-expressing cells, antagonist mode, reporter read-out. inhibition, % at 4.98 µM. 0.26% of 220,000 active; in the data active = inhibition above about 29%;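 note: 0% = wells stimulated with agonist and 100% = vehicle wells without agonist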
NPY1 pot ag: NPY-Y1 receptor potentiators or agonists, primary screen, cell-based; activation, % at 3.6 µM; 0.37% of 220,000 active; Neuropeptide Y receptor type 1 (Homo sapiens), P25929; NPY-Y1 expressing cells, potentiator/agonist activation; in the data active = activation above about 33%, passing the limit was not always enough;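 note: cells stimulated with NPY at EC10 then isoproterenol at EC100; 0% = low agonist plus stimulus and 100% = saturating agonist plus stimulus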
NPY2 pot ag: NPY-Y2 potentiators or agonists, primary screen, cell-based; cells expressing NPY-Y2, potentiator/agonist read-out; activation, % at 3.6 µM; 0.45% of 220,000 active; in the data active = activation above about 27%;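 note: cells stimulated with NPY near EC25 plus isoproterenol at EC100; 0% = vehicle plus submaximal agonist and 100% = vehicle plus saturating agonist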
NPY-Y2 pot conf: NPY-Y2 potentiators or agonists, confirmation, cell-based. cell-based NPY-Y2 potentiator/agonist assay. 20% of 450 active. activation, % at 3.6 µM. AID 1539, 2009. shares compounds with NPY2 pot ag; in the data active = activation above about 33%
NPY-Y1 counter: NPY-Y1 potentiators or agonists, counter-screen for NPY-Y2 potentiator project, cell-based, fluorescence | shares compounds with NPY2 pot ag | Y1 HEK293-CNG cells, membrane potential fluorescence | activation, % at 3.6 µM | 20% of 450 active | AID 1651, 2009; in the data active = activation above about 45%;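 note: cells stimulated with submaximal NPY then isoproterenol with phosphodiesterase inhibitor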
NPY-Y1 ag 2: NPY-Y1 direct agonists, selectivity assay for NPY-Y2 potentiator project, cell-based, fluorescence | AID 1702, 2009 | shares compounds with NPY2 pot ag | 37% of 450 active | HEK293 Y1-CNGC, membrane potential fluorescence, agonism | activation, % at 3.6 µM;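 active = activation above the mean of DMSO-only control wells plus 3 SD, cut at about 18% in these data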;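 note: cells stimulated with 1 µM isoproterenol plus the PDE inhibitor Ro 20-1724; 0% = isoproterenol with DMSO and no NPY and 100% = 40 nM NPY; Y1 agonists lower the membrane potential dye signal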
CNGC inhibitor: CNGC cAMP sensor activity inhibitors, counter-screen for NPY-Y2 potentiator project, cell-based, HEK293-CNG parental, membrane potential fluorescence; AID 1703, 2009; inhibition, % at 3.6 µM; shares compounds with NPY2 pot ag; isoproterenol cAMP; 32% of 450 active;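 active = inhibition above the control-well mean plus 3 SD of those wells, cut at about 22% in these data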;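 note: 0% = DMSO with isoproterenol and 100% = DMSO without isoproterenol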
NPY-Y2 ag 2: NPY-Y2 direct agonists, counter-screen for NPY-Y2 potentiator project, cell-based, fluorescence. shares compounds with NPY2 pot ag. HEK293 Y2/CNGC cells, membrane potential fluorescence, agonist mode. activation, % at 3.6 µM. 56% of 450 active;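 active = activation above the mean of solvent-only control wells plus 3 SD, cut at about 10% in these data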;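 note: cells stimulated by isoproterenol with no NPY added so direct agonism is tested; 0% = DMSO with isoproterenol alone and 100% = NPY at EC100 plus isoproterenol; agonism lowers probe fluorescence through less cAMP and CNG channel opening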
Active calls of the source: *; · = no result shown. Only some compounds are listed: those with a hit (about 2.4% of all), similar ones and a draw of the others.

SMILES | NPY Y1 blocker | S1P4 agonist | NPY-Y2 antag | S1P4 antag | NPY1 pot ag | NPY2 pot ag | NPY-Y2 pot conf | NPY-Y1 counter | NPY-Y1 ag 2 | CNGC inhibitor | NPY-Y2 ag 2
CCOC(=O)c1cc(-c2ccc3c(c2)OCCO3)nc2c1c(C)nn2CCC#N | 6.5 | -1.0 | 4.2 | 4.3 | -18.4 | -11.2 | · | · | · | · | ·
CCOC(=O)c1c(C2CC2)csc1NC(=O)COC(=O)c1cnc(Cl)c(Cl)c1 | -1.8 | -0.8 | 5.9 | -28.3 | 15.4 | 59.6* | -10.7 | -21.7 | -26.3 | -11.7 | -14.2
O=C(NC(NC(=S)Nc1cccc(Cl)c1)C(Cl)(Cl)Cl)OCc1ccccc1 (configuration not stated) | -6.9 | -0.5 | -1.3 | -14.0 | 15.2 | 33.2* | 19.6 | 34.9 | 30.2* | 27.8* | 34.3*
O=C(Nc1nc(-c2ccc(Cl)s2)cs1)c1ccncc1 | 2.6 | 1.0 | 3.3 | -2.5 | 15.9 | 13.5 | · | · | · | · | ·
CCSc1nnc(NC(=O)CCNS(=O)(=O)c2cc(Br)cnc2N)s1 | 0.8 | 0.6 | -4.0 | -6.4 | 0.5 | 28.1* | 11.0 | 3.2 | 24.3* | 15.5 | 24.3*
CCNC(=O)c1ccccc1-c1nc(-c2ccccc2OC)no1 | · | 1.1 | · | -17.3 | 7.9 | 1.5 | · | · | · | · | ·
CC1CCN(C2(O)C(=O)Nc3ccc(Br)cc32)CC1 (configuration not stated) | 7.9 | -2.7 | · | 8.5 | -13.8 | -13.5 | · | · | · | · | ·
O=C(N/N=C/c1ccc(OC(F)F)cc1)c1cccc(S(=O)(=O)N2CCOCC2)c1 | -0.3 | 2.6 | · | -11.1 | 9.6 | 57.2* | 1.2 | -2.7 | 2.8 | 2.7 | 10.0*
NS(=O)(=O)c1ccc(NC(=O)COc2ccc(C(=O)c3ccc(F)cc3)cc2)cc1 | · | 1.9 | · | -14.4 | 19.2 | 30.8 | · | · | · | · | ·
O=c1/c(=C\c2cccc(O)c2)sc2nc(-c3ccccc3)c(-c3ccccc3)n12 | · | 0.8 | · | -11.7 | 19.7 | 14.3 | · | · | · | · | ·
COC(=O)CC1C(=O)NCCN1C(=S)Nc1ccc(F)cc1 (configuration not stated) | · | 0.0 | · | 4.6 | -5.9 | 2.9 | · | · | · | · | ·
N#C/C(=C\c1ccc(F)cc1F)S(=O)(=O)c1ccccn1 | · | 1.7 | · | -9.3 | 11.9 | -14.5 | · | · | · | · | ·
CC(C)COC(=O)NC1c2ccccc2Oc2ccccc21 | · | 1.0 | · | 4.1 | -38.0 | 99.9* | -17.2 | -32.9 | -32.4 | -20.7 | -8.3
O=C(Cn1cncn1)N/N=C/c1ccc(Cl)cc1 | 1.0 | 1.1 | 2.3 | -4.5 | -8.1 | 5.8 | · | · | · | · | ·
O=[N+]([O-])c1ccc(Nc2c3ccccc3nc3ccccc23)cc1 | -4.5 | 5.6 | · | -3.8 | 25.5 | 30.6* | 46.6* | 53.9* | 35.7* | 41.0* | 44.6*
O=C(Nc1ccc(CN2CCCCC2)cc1)c1cc(Br)ccc1Cl | 7.6 | -0.8 | · | -1.0 | -14.5 | -9.2 | · | · | · | · | ·
CCn1c2ccccc2c2cc(NC(=O)CN(C)CC(=O)Nc3ccc(N4CCOCC4)cc3)ccc21 | -1.9 | 1.1 | · | 5.1 | 31.8 | 26.8* | 19.9 | 30.0 | 15.1 | 15.4 | 17.7*
O=C(CCc1ccccc1O)N/N=C/c1ccc(Sc2cccc3cccnc23)o1 | 3.5 | 2.0 | -1.4 | -5.4 | 38.6 | 36.9* | 19.0 | 36.2 | 33.8* | 22.3* | 22.4*
Cc1cc2c(cc1C)N(C(=O)CSC1=NCCS1)C(C)(C)c1ssc(=S)c1-2 | -9.5 | -1.7 | -4.6 | 11.9 | 28.2 | 41.6* | 22.8 | 28.9 | 23.7* | 11.4 | 29.4*
COc1ccc(OCC(O)CNC(=O)Nc2ccccc2)cc1 (configuration not stated) | · | -1.8 | · | -3.9 | 16.4 | 43.5* | 1.2 | 6.8 | -5.0 | 1.8 | 2.8
Cc1nn(Cc2ccc(F)cc2)c(C)c1NC(=O)c1cnn2c1NC(c1ccccc1)CC2C(F)(F)F (configuration not stated) | -7.7 | -0.6 | -3.1 | -23.6 | 35.7 | 33.8* | 21.1 | 27.7 | 19.2* | 22.4* | 27.4*
Cc1ccc(NC(=O)c2ccccc2NS(=O)(=O)c2ccc(Cl)s2)cc1 | -2.7 | 0.6 | 7.7 | -15.8 | 21.3 | 43.3* | -16.4 | -60.3 | -45.3 | -21.8 | -16.7
O=C(CSc1nnc(CNC(=O)c2cccs2)o1)NCC1CCCO1 (configuration not stated) | -2.0 | -0.7 | · | -5.8 | -3.2 | -6.7 | · | · | · | · | ·
NC(=O)c1ccc(N2CCN(S(=O)(=O)c3ccccc3)CC2)c([N+](=O)[O-])c1 | 7.5 | 0.7 | · | -12.5 | 18.7 | 31.1* | -3.8 | -42.8 | -26.2 | -10.1 | -7.7
O=C(Nc1cccc(C(F)(F)F)c1)C(SCCO)c1ccccc1 (configuration not stated) | 1.8 | 4.0 | 1.4 | -10.0 | 7.7 | 3.7 | · | · | · | · | ·
SMILES | NPY Y1 blocker | S1P4 agonist | NPY-Y2 antag | S1P4 antag | NPY1 pot ag | NPY2 pot ag | NPY-Y2 pot conf | NPY-Y1 counter | NPY-Y1 ag 2 | CNGC inhibitor | NPY-Y2 ag 2
CCOC(=O)C1(Cc2ccccc2)CCN(Cc2cccc(OC)c2O)CC1 | 10.1 | 1.9 | · | -12.0 | -6.9 | -28.7 | · | · | · | · | ·
N#Cc1cnn(-c2ccc(F)cc2)c1N | · | 0.7 | · | 0.5 | 12.8 | 55.2* | -6.5 | -13.7 | -25.4 | -7.3 | -14.9
COc1ccc(OCC(=O)N2CCN(c3cccc(Cl)c3)CC2)cc1 | 3.5 | -0.8 | 7.2 | -2.0 | -9.4 | 7.6 | · | · | · | · | ·
O=C(O)c1ccc(Oc2c(C(F)(F)F)oc3cc(O)ccc3c2=O)cc1 | 10.8 | 0.9 | · | -12.3 | 12.2 | 39.2* | -1.0 | -0.6 | -12.8 | -0.4 | -2.5
CNC[C@H](O)c1ccc(O)c(O)c1 | -3.2 | -0.5 | 1.3 | -12.5 | 61.5 | 60.5* | 59.4* | 47.9* | 71.0* | 57.9* | 48.9*
CC(C)CC(=O)N1CCN(c2ccc([N+](=O)[O-])c(NCc3ccccc3)c2)CC1 | 6.0 | 0.2 | 13.9 | -3.7 | -34.4 | -3.3 | · | · | · | · | ·
CCN(CC)c1cc(C)c2cc(NC(=O)c3cccs3)ccc2n1 | -3.7 | -0.5 | · | -8.6 | 35.3 | 28.4* | 32.5 | 52.9* | 34.7* | 45.1* | 34.5*
